# In the library only some 5.2% were active in any assay of this set; here they are far more common.
# ALR H2O2 inh: inhibitors of human ALR sulfhydryl oxidase, primary screen, biochemical, H2O2 detection, HRP-luminol luminescence, single point. FAD-linked sulfhydryl oxidase ALR (Homo sapiens), P55789. purified ALR, DTT oxidation. inhibition, % (no concentration beside the values). 290,000 tested, 3.8% active;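 active = mean replicate inhibition above about 79%, with every replicate also reaching it, limit read from the data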
# Target sequence (P55789 whole entry, looked up): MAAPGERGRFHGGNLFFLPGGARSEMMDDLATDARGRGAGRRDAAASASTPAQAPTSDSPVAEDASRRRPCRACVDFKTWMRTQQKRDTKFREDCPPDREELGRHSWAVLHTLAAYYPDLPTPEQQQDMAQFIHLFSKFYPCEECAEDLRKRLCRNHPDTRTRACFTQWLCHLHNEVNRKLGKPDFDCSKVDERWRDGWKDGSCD
# HCV NS3 hel inh: inhibitors of HCV NS3 helicase, primary screen, biochemical, Cy5 molecular beacon fluorescence; 290,000 tested, 0.56% active; NS3 helicase DNA unwinding; Hepatitis C virus NS3 helicase; inhibition, % at 10.9 µM;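 active = inhibition above the mean of all tested compounds plus 3 SD, set per campaign, cut at about 35% in these data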;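 note: 0% = DMSO wells and 100% = thioflavine S control wells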
#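 Assay system – hepatitis C virus NS3 helicase domain fragment enzyme · Buffer or medium – MOPS pH 6.5, MgCl2, DTT, Tween20, BSA · Reagent – Cy5/quencher beacon DNA duplex and ATP to start · Compound – single 10.9 µM dose · Timing – 1 h at 25 °C · Technique – Cy5 beacon fluorescence read at start and 1 h · Measure – % inhibition of unwinding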
# HCV core dimer: inhibitors of HCV core protein dimerization, primary screen, biochemical, TR-FRET, high-throughput; AID 1899, 2009; 300,000 tested, 0.33% active; inhibition, % at 5 µM; TR-FRET GST/Flag-core106 dimerization, 1536-well;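 active = inhibition above the mean of all tested compounds plus 3 SD, set per screening campaign, cut at about 45% in these data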
#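 Assay system – GST-tagged and Flag-tagged HCV core protein residues 1-106 · Quantity – core106 proteins, GST 13.5 nM and Flag 17 nM · Benchmarks – unlabelled core106 and no-GST-core106 wells · Read-out basis – percent inhibition of core106 dimerization signal · Detection – time-resolved FRET, ex 340 nm, em 617 and 671 nm · Schedule – 4 h at 22.5 °C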
# EBNA-1 inhibitor: EBNA-1 DNA-binding inhibitors, primary screen, biochemical, fluorescence polarization; inhibition, % at 14.8 µM; 300,000 tested, 0.34% active; AID 1950, 2009; in the data active = inhibition above about 28%
# PfM18AAP inh: PfM18AAP inhibitors, malaria aminopeptidase, primary screen, biochemical, QFRET, recombinant enzyme; M18 aspartyl aminopeptidase (Plasmodium falciparum 3D7); H-Glu-NHMec fluorogenic cleavage; inhibition, % at 7.35 µM; 290,000 tested, 1.2% active; AID 1822, 2009;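 active = inhibition above the campaign mean inhibition over all tested compounds plus 3 SD, cut at about 28% in these data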;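 note: 0% = plate median of test compound wells and 100% = 2 mM ZnCl2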
# ZTA counter: blocks Epstein-Barr virus ZTA, an EBNA-1 counter-screen. P03206. ZTA-DNA binding, fluorescence polarization. inhibition, % at 11 µM. 320,000 tested, 0.15% active. AID 2234; in the data active = inhibition above about 33%
# Target sequence (P03206 whole entry, looked up): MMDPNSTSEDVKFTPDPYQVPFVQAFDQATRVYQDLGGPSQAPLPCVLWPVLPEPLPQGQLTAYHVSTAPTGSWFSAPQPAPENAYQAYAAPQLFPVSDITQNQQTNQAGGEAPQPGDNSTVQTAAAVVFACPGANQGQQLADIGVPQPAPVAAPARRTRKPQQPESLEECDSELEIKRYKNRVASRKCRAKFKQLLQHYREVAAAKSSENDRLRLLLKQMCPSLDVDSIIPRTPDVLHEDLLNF
# * marks the source's active call; other numbers are inactive results; u = inconclusive; x = no result shown.
SMILES,ALR H2O2 inh,HCV NS3 hel inh,HCV core dimer,EBNA-1 inhibitor,PfM18AAP inh,ZTA counter
CCOC(=O)CSC1=C(C#N)C(=O)NC(c2ccc(OC)c(OC)c2)S1 (stereo not given),99*,-1,-3,-7,3,-1
Cc1ccccc1NC(=S)NC(=O)/C=C/c1ccco1,48,6,2,14,-3,-3
O=C(O)/C=C\C(=O)Nc1ccccc1C#Cc1ccc(Br)cc1,98*,-9,42,1,-5,-10
CCC(C)/C(C)=N/NC(=O)c1ccc(COc2ccc(Cl)c(C)c2)cc1 (stereo not given),99*,-15,4,1,-11,-2
O=C(Nc1cc(Br)c(O)c(Br)c1)c1cccc(NC(=O)c2ccco2)c1,98*,14,-18,-8,5,1
CCN1CCN(C(=O)c2ccc3c(Cl)c4c(nc3c2)CCCC4)CC1,98*,-9,-5,-6,2,-3
O=C(O)c1cccc(N/N=C/c2cn(-c3ccccc3)nc2-c2cccs2)c1,x,17,11,-6,31*,-14
O=C(C1CC1)N1CCN=C1SCc1ccccc1Cl,99*,26,1,8,3,-8
Cc1[nH]nc2c1C(=O)CCC2,100*,6,-6,-5,-1,-25
COc1cc(/C=N/NC(=O)c2ccc(NS(=O)(=O)c3cccs3)cc2)cc(OC)c1O,98*,x,x,x,x,17
O=C(NCCc1ccccc1)C1CCN(S(=O)(=O)N2CCC3(CC2)OCCO3)CC1,-17,-2,-1,-10,-9,-12
O=C(Nc1ccccc1N1CCCC1)c1ccccc1F,98*,6,-3,9,6,-1
COc1cccc(NC(=O)COC(=O)C2CC3CCCC(C2)C3=O)c1 (stereo not given),-2,x,x,x,x,-1
CCN(CC(=O)Nc1ccc(NC(C)=O)cc1)C(=O)c1ccccc1SCc1c(C)noc1C,-1,x,8,5,x,6
CN(C)S(=O)(=O)c1ccc2nc(NC(=O)c3cccs3)sc2c1,86*,0,1,2,-1,-13
C[n+]1c2n(c3ccccc31)N=C(c1ccccc1)CS2,89*,-6,5,7,11,5
Cc1ccc(S(=O)(=O)N2CCCCC2)c2nsnc12,-2,5,-25,-4,2,-2
O=C(CSc1nc2ccccc2o1)Nc1nccs1,-13,5,3,-2,-3,12
COc1ccccc1C(=O)NC(=O)COC(=O)CN1C(=O)NC(C)(C)C1=O,2,x,-11,1,x,-19
O=C1CCCC(O)=C1C=Nc1ccc(O)cc1,99*,-1,-1,-7,12,0
O=C(c1ccccn1)N1N=C2/C(=C/c3ccc(F)cc3)CCCC2C1c1ccc(F)cc1 (stereo not given),x,9,7,15,-2,-36
COc1ccc(S(=O)(=O)N2CCC(C(=O)NCc3ccncc3)CC2)cc1,-1,1,-1,-1,4,3
O=[N+]([O-])c1ccc(-c2cn(-c3ccccc3F)c(=S)[nH]2)cc1,84*,5,-5,7,-2,11
COc1ccccc1NC(=O)Nc1nc(CC(=O)NCc2ccc(F)cc2)cs1,4,x,0,3,x,-7
Oc1c(Br)cc(/C=N/n2c(-c3ccccc3)n[nH]c2=S)cc1Br,9,25,x,x,20,x
SMILES,ALR H2O2 inh,HCV NS3 hel inh,HCV core dimer,EBNA-1 inhibitor,PfM18AAP inh,ZTA counter
Cc1cc(C)n(C(=O)CN(C)S(=O)(=O)c2ccc([N+](=O)[O-])cc2)n1,-20,-4,-1,-2,5,5
COc1ccc(OCC(=O)NCCCCCCNC(=O)COc2ccc(OC)cc2)cc1,-3,-1,0,-4,-3,-11
CC(C)Oc1ccc(/C(O)=C2/C(=O)C(=O)N(CCN3CCNCC3)C2c2cccc([N+](=O)[O-])c2)cc1 (stereo not given),7,14,-11,-1,6,-10
O=C(O)c1cnc(-c2ccccc2)nc1Sc1cccc(Cl)c1,96*,0,12,-1,-6,8
CC(=O)C1=C(C)NC(SCc2ccc(C#N)cc2)=C(C#N)C1c1ccco1 (stereo not given),33,25,-3,-9,12,-5
COc1ccc(NC(=O)CC(c2ccco2)C(C)C)cc1 (stereo not given),12,-11,-11,2,-1,-5
CCOC(=O)c1ccc(NC(=O)CSCc2ccco2)cc1,100*,32,29,2,6,-11
CCOC(=O)Nc1ccc2c(c1)ncn2C1CCCCC1,84*,-1,4,-12,-2,-6
Cc1ccc(NC(=O)C2CCN(S(=O)(=O)c3ccc4c(c3)C(C)(C)C(=O)N4C)CC2)c(C)c1,1,26,4,-13,11,-3
COc1ccccc1OCC(=O)NNc1c2ccccc2nc2ccccc12,99*,27,-18,2,8,8
CCOC(=O)c1c(C)[nH]c(C(=O)N2CCN(c3ccc(OC)cc3)CC2)c1C,98*,11,-2,5,2,21
CCc1nn(C)c(-c2n[nH]c(=S)n2N)c1Cl,91*,15,2,4,8,-2
O=C(c1ccc(NS(=O)(=O)c2cccc([N+](=O)[O-])c2)cc1)N1CCN(C(=O)c2ccco2)CC1,-4,x,x,x,x,-7
Cn1c(=O)[nH]c(=O)c2c1nc(Br)n2CCCc1ccccc1,x,-7,x,x,2,x
O=C1ON=C(c2ccccc2)/C1=C/c1ccccc1,x,-4,6,-10,12,-10
CCn1c(SCC(=O)NC2CC2)nnc1-c1ccc(F)cc1,-13,-1,0,-10,-6,7
CCOc1cc(/C=N/NC(=O)c2c(-c3ccccc3)noc2C)ccc1O,96*,-5,-1,7,4,0
O=C(CSc1ncnc2c1oc1ccccc12)Nc1nc2ccccc2s1,96*,-1,3,13,2,1
CC1Cc2ccccc2N1Cc1cc(=O)n2ccsc2n1 (stereo not given),u,3,68*,-14,4,21
CCOc1ccc(Nc2nc(Cc3nnc(SCC(=O)O)o3)cs2)cc1,87*,32,-1,-2,0,0
COc1ccc(C2C(C#N)=C(N)Oc3cc(N)ccc32)cc1 (stereo not given),95*,0,x,x,10,x
CCOC(=O)c1[nH]c(C)c(C(=O)N2CCN(c3ccccc3)CC2)c1C,98*,4,1,14,-9,15
CCCCn1c(N)c(N(CC(C)C)C(=O)c2ccc(-c3ccc([N+](=O)[O-])cc3)o2)c(=O)[nH]c1=O,17,x,15,1,x,-8
